Laboratory results taken from PMC6424611 (Journal of molecular biology, 2019).
Where a chain is given by its changes, count along the chain named. In names and notes the source's numbering stands.

B1: WT: full-length wild type RSK1 (1–735) (protein)
chain: MPLAQLKEPWPLMELVPLDPENGQTSGEEAGLQPSKDEGVLKEISITHHVKAGSEKADPSHFELLKVLGQGSFGKVFLVRKVTRPDSGHLYAMKVLKKATLKVRDRVRTKMERDILADVNHPFVVKLHYAFQTEGKLYLILDFLRGGDLFTRLSKEVMFTEEDVKFYLAELALGLDHLHSLGIIYRDLKPENILLDEEGHIKLTDFGLSKEAIDHEKKAYSFCGTVEYMAPEVVNRQGHSHSADWWSYGVLMFEMLTGSLPFQGKDRKETMTLILKAKLGMPQFLSTEAQSLLRALFKRNPANRLGSGPDGAEEIKRHVFYSTIDWNKLYRREIKPPFKPAVAQPDDTFYFDTEFTSRTPKDSPGIPPSAGAHQLFRGFSFVATGLMEDDGKPRAPQAPLHSVVQQLHGKNLVFSDGYVVKETIGVGSYSECKRCVHKATNMEYAVKVIDKSKRDPSEEIEILLRYGQHPNIITLKDVYDDGKHVYLVTELMRGGELLDKILRQKFFSEREASFVLHTIGKTVEYLHSQGVVHRDLKPSNILYVDESGNPECLRICDFGFAKQLRAENGLLMTPCYTANFVAPEVLKRQGYDEGCDIWSLGILLYTMLAGYTPFANGPSDTPEEILTRIGSGKFTLSGGNWNTVSETAKDLVSKMLHVDPHQRLTAKQVLQHPWVTQKDKLPQSQLSHQDLQLVKGAMAATYSALNSSKPTPQLKPIESSILAQRRVRKLPSTTL
modifications: left off: SmBiT, N-terminal, kept
B2: L714E: RSK1 mutant; eliminates the interaction between ERK and RSK (protein)
chain: B1 chain with L714E
modifications: left off: SmBiT, N-terminal, kept
B3: ΔC1: RSK1 with the last C-terminal residue truncated (1–734), no functional PBM (protein)
chain: MPLAQLKEPWPLMELVPLDPENGQTSGEEAGLQPSKDEGVLKEISITHHVKAGSEKADPSHFELLKVLGQGSFGKVFLVRKVTRPDSGHLYAMKVLKKATLKVRDRVRTKMERDILADVNHPFVVKLHYAFQTEGKLYLILDFLRGGDLFTRLSKEVMFTEEDVKFYLAELALGLDHLHSLGIIYRDLKPENILLDEEGHIKLTDFGLSKEAIDHEKKAYSFCGTVEYMAPEVVNRQGHSHSADWWSYGVLMFEMLTGSLPFQGKDRKETMTLILKAKLGMPQFLSTEAQSLLRALFKRNPANRLGSGPDGAEEIKRHVFYSTIDWNKLYRREIKPPFKPAVAQPDDTFYFDTEFTSRTPKDSPGIPPSAGAHQLFRGFSFVATGLMEDDGKPRAPQAPLHSVVQQLHGKNLVFSDGYVVKETIGVGSYSECKRCVHKATNMEYAVKVIDKSKRDPSEEIEILLRYGQHPNIITLKDVYDDGKHVYLVTELMRGGELLDKILRQKFFSEREASFVLHTIGKTVEYLHSQGVVHRDLKPSNILYVDESGNPECLRICDFGFAKQLRAENGLLMTPCYTANFVAPEVLKRQGYDEGCDIWSLGILLYTMLAGYTPFANGPSDTPEEILTRIGSGKFTLSGGNWNTVSETAKDLVSKMLHVDPHQRLTAKQVLQHPWVTQKDKLPQSQLSHQDLQLVKGAMAATYSALNSSKPTPQLKPIESSILAQRRVRKLPSTT
modifications: left off: SmBiT, N-terminal, kept

Legend:
[1] = system: GOPC; assay: NanoBiT protein-protein interaction assay; format: cell-based, human; conditions: full-length proteins, serum-starved HEK293T, n=6, vs WT RSK1
In short: (§1)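 Full-length RSK1 (N-terminal SmBiT) is paired with an N-terminal LgBiT fusion of the partner: ARHGEF12 isoform 2, GOPC isoform 2, PARD3B 1–913, or SYNJ2BP. Sensors are transiently co-expressed in HEK293T cells, which are serum-starved for 20 h from 4 h post-transfection and assayed with Nano-Glo at 24 h. Steady-state signal is referenced to the wild-type pair. For the EGF response (20 ng/ml, 60 min), signal is normalized to initial luminescence and to unstimulated furimazine decay. At least 6 replicates.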

[2] = system: RhoA; assay: G-LISA RhoA activation assay; format: cell-based; conditions: RSK1/2 knockout HEK293T, n=4; for serum-stimulated RhoA activity: serum-starved, 20% serum 5 min
[3] = system: SYNJ2BP; assay: NanoBiT protein-protein interaction assay; format: cell-based, human; conditions: full-length proteins, serum-starved HEK293T, n=6, vs WT RSK1
In short: as §1

[4] = system: PARD3B; assay: NanoBiT protein-protein interaction assay; format: cell-based, human; conditions: PARD3B 1–913, serum-starved HEK293T, n=6, vs WT RSK1
In short: as §1

[5] = system: MAGI1; assay: NanoBiT protein-protein interaction assay; format: cell-based, human; conditions: full-length proteins, serum-starved HEK293T, n=6, vs WT RSK1
In short: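 Full-length RSK1 (N-terminal SmBiT) is co-expressed with full-length MAGI1–LgBiT in HEK293T cells by FuGene HD transfection, then serum-starved for 20 h in CO2-independent medium. Cells are read with Nano-Glo 24 h post-transfection. Steady-state luminescence of mutant sensors is referenced to the wild-type pair. For the 20 ng/ml EGF response, signal is followed for 60 min and normalized to initial luminescence and to furimazine decay in unstimulated cells. At least 6 biological replicates.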

[6] = system: ARHGEF12; assay: NanoBiT protein-protein interaction assay; format: cell-based, human; conditions: full-length proteins, serum-starved HEK293T, n=6, vs WT RSK1
In short: as §1

Row | Molecule | steady-state luminescence of interaction sensor [1] | serum-stimulated RhoA activity [2] | basal RhoA activity ([2]; transfected) | steady-state luminescence of interaction sensor [3] | steady-state luminescence of interaction sensor [4] | steady-state luminescence of interaction sensor [5] | steady-state luminescence of interaction sensor [6]
1 | B1 | high luminescence signals | increased RhoA activity | increased level of basal RhoA activity | high luminescence signals | high luminescence signals | high luminescence signals | high luminescence signals
2 | B2 | – | – | – | decreased the luminescence outputs | decreased the luminescence outputs | – | –
3 | B3 | significantly reduced the luminescent signal | only minor increment | – | significantly reduced the luminescent signal | significantly reduced the luminescent signal | significantly reduced the luminescent signal | significantly reduced the luminescent signal
